Experimental findings from ChEMBL document CHEMBL3091291, “Synthesis and pharmacological characterization of benzenesulfonamides as dual species inhibitors of human and murine mPGES-1” (Bioorg Med Chem, 2013) are described below.

Data set [1] concerns the target T1, Prostaglandin E synthase (Mus musculus) (UniProt Q9JM51).
T1 sequence (whole entry): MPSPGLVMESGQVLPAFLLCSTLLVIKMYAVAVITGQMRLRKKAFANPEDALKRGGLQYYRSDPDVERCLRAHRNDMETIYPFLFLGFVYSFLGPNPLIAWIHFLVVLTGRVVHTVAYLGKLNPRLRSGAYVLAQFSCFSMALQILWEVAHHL
Put plainly: Inhibition of mPGES-1 in Swiss mouse NIH/3T3 cells using PGH2 as substrate assessed as inhibition of IL-1beta/TNFalpha-stimulated PGE2 production at 5 uM preincubated for 30 mins followed by substrate addition measured after 1 min by LC-MS/MS analysis. In kind it is cell-based. Summed up: (§1)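 Microsomal fraction from HeLa, NIH-3T3 or RAW 264.7 cells, obtained by sonication and ultracentrifugation, resuspended in 0.1 M KPi pH 7.4 with 2.5 mM reduced GSH. Protein at 0.15 mg/mL (HeLa, NIH) or 0.3 mg/mL (RAW) incubated with compound 30 min on ice. Reaction started with 20 µM PGH₂, stopped after 1 min with FeCl₂/citric acid. PGE₂ quantified by SPE and LC–MS/MS. IC50 from four-parameter logistic fit of increasing concentrations.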

In data set [2] the target is T2, Prostaglandin E synthase (Homo sapiens) (UniProt O14684).
T2 sequence (whole entry): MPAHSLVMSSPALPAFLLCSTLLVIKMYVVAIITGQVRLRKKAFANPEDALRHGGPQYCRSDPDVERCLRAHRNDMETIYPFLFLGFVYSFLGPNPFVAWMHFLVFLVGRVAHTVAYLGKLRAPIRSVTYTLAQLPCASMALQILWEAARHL
As to the kind of experiment: Inhibition of mPGES-1 in human HeLa cells using PGH2 as substrate assessed as inhibition of IL-1beta/TNFalpha-stimulated PGE2 production at 5 uM preincubated for 30 mins followed by substrate addition measured after 1 min by LC-MS/MS analysis. The data set is classed as cell-based. Summed up: as §1

The target in data set [3] is T3, Polyunsaturated fatty acid 5-lipoxygenase (Homo sapiens) (UniProt P09917).
T3 sequence (whole entry): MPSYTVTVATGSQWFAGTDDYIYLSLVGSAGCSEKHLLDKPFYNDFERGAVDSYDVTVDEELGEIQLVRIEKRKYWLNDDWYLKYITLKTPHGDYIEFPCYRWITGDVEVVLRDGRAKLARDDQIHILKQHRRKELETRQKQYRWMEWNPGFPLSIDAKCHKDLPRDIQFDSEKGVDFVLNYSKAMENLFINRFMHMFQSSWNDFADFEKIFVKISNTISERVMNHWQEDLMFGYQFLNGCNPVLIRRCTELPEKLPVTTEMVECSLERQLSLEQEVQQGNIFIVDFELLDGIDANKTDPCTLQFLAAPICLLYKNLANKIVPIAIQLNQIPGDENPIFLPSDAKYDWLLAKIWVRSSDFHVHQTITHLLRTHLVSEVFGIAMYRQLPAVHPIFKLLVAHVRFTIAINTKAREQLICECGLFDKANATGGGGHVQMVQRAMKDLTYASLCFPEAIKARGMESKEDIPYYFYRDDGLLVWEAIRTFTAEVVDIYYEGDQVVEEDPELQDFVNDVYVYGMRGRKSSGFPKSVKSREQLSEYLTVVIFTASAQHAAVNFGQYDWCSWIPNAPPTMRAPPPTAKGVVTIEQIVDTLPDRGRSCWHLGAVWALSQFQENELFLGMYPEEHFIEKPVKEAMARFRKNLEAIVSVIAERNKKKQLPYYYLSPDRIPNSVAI
As to the kind of experiment: Inhibition of calcium ionophore (A23187)-stimulated human 5-LO assessed as reduction of 5(S)-HETE production by measuring remaining activity at 100 uM preincubated for 15 mins followed by calcium ionophore (A23187) addition measured after 15 mins by LC-MS/MS analysis. Summed up:
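Heparinized human whole blood (500 µL) preincubated with compound 15 min at 37 °C, then stimulated with 20 µM calcium ionophore A23187 in autologous plasma for 15 min at 37 °C. Plasma spiked with deuterated LTB₄ and HETE internal standards, extracted into ethyl acetate, analysed by LC–MS/MS. Inhibition scored when a level fell by 33% or more versus control.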

The nature of data set [4]: Cytotoxicity against IL-1beta/TNFalpha-stimulated human HeLa cells assessed as cell viability at 100 uM after 24 hrs by WST-1 assay. The data set is classed as cell-based. To be noted: IL-1beta/TNFalpha-stimulated HeLa cells, read-out: Activity. Summed up: (§2)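 HeLa cells seeded at 3 × 10³ per well in medium with 10% FCS, grown 24 h at 37 °C, then stimulated with IL-1b (1 ng/mL) + TNFa (5 ng/mL) and treated at the same time with compound (1, 10, 100 µM) or DMSO for 24 h. WST-1 reagent then added for 90–150 min; absorbance read at 450 nm against 620 nm reference.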

For data set [5], the target named is T4, Prostaglandin E synthase (Homo sapiens, UniProt O14684).
T4 sequence (O14684 whole entry): T2 sequence (whole entry)
Put plainly: Inhibition of mPGES-1 in human HeLa cells using PGH2 as substrate assessed as inhibition of IL-1beta/TNFalpha-stimulated PGE2 production preincubated for 30 mins followed by substrate addition measured after 1 min by LC-MS/MS analysis. The data set is classed as cell-based. Summed up: as §1

The target of data set [6] is Prostaglandin G/H synthase 1 (Homo sapiens) (UniProt P23219). As to the kind of experiment: Inhibition of COX1 in human whole blood assessed as reduction in TXB2 production by measuring remaining activity at 100 uM after 1 hr by LC-MS/MS analysis.
Data set [7] deals with T1, Prostaglandin E synthase (Mus musculus). Put plainly: Inhibition of mPGES-1 in mouse RAW264.7 cells using PGH2 as substrate assessed as inhibition of LPS-stimulated PGE2 production at 5 uM preincubated for 30 mins followed by substrate addition measured after 1 min by LC-MS/MS analysis. In kind it is cell-based. An outline of the steps:
as §1

In data set [8] the test system is HeLa. As to the kind of experiment: Cytotoxicity against IL-1beta/TNFalpha-stimulated human HeLa cells assessed as cell viability up to 10 uM after 24 hrs by WST-1 assay. In kind it is cell-based. An outline of the steps:
as §2

Data set [9] concerns the target T2, Prostaglandin E synthase (Homo sapiens). As to the kind of experiment: Inhibition of mPGES-1 in human HeLa cells using PGH2 as substrate assessed as inhibition of IL-1beta/TNFalpha-stimulated PGE2 production at 10 uM after 24 hrs by LC-MS/MS analysis. In kind it is cell-based. An outline of the steps:
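HeLa cells (2 × 10⁴ per well) grown 24 h at 37 °C, then given fresh medium with 1 ng/mL IL-1b + 5 ng/mL TNFa (or PBS for unstimulated control) plus compound (1, 10 or 100 µM) or DMSO for 24 h at 37 °C. Supernatant mixed with H₃PO₄, EDTA and deuterated internal standards; PGE₂ measured by SPE and LC–MS/MS.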

Calls of active or inactive are those of the source. The calls are words filed in the database; no cut-off is given here.

Chain of Prostaglandin G/H synthase 1 (Homo sapiens) (P23219 whole entry): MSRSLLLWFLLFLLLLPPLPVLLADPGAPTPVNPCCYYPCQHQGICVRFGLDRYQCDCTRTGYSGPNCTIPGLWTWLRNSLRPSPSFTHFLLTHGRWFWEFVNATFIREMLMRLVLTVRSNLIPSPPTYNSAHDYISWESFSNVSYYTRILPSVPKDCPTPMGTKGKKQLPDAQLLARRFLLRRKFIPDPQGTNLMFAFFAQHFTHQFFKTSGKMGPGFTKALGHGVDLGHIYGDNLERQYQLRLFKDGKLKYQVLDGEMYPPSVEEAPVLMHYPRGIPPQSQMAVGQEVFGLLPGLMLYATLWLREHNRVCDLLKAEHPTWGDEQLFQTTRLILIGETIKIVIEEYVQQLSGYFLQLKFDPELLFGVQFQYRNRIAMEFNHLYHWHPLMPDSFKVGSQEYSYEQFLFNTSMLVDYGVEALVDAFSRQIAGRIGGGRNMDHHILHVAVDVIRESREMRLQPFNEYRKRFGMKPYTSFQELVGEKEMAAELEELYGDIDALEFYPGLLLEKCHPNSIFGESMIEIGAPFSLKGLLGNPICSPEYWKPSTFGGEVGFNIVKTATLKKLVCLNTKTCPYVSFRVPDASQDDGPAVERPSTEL

For `COc1ccc(CN(Cc2ccccc2)S(=O)(=O)c2ccc(C(=O)O)cc2)cc1`, the inhibition in data set [1] worked out at 10.6%; in [2] it was 39.9%; in data set [7], 29.8%. The Activity in [3] was 120%; in data set [6] it was 90%; in data set [8], “Non-toxic”. Also, the viability at 24 h, 100 µM in data set [4] worked out at 50%. Further, the IC50 in [5] was 13.8 µM. For the same compound, the inhibition entry in [9] was “inactive”.

Turning to `O=C(O)c1ccc(S(=O)(=O)N(Cc2ccccc2)c2ccc(Oc3ccccc3)cc2)cc1`, the values for the inhibition in data set [1], in data set [2] and in data set [7] were 71.2%, 79.8% and 74.7%, respectively. Moreover, the figures for the Activity in [3], in data set [6] and in [8] were 125%, 85.2% and “Non-toxic”, respectively. Besides, the viability at 24 h, 100 µM in data set [4] was determined as 50%. In addition, the IC50 in [5] is 1.7 µM. Moreover, the inhibition entry in [9] is “Active”.

Regarding `O=C(O)c1ccc(S(=O)(=O)N(Cc2ccccc2)Cc2ccc(Oc3ccccc3)cc2)cc1`, the inhibition came out at 65.1% in [1], 90% in data set [2] and 71.4% in data set [7]. Further, the Activity is 98.7% in data set [3], 92.4% in [6] and “Non-toxic” in [8]. Moreover, the viability at 24 h, 100 µM in data set [4] was 50%. In addition, the IC50 in [5] was found to be 1 µM. Further, the inhibition result in data set [9] is “Active”.

For `O=C(O)c1ccc(S(=O)(=O)N(Cc2ccccc2)Cc2ccc(Nc3ccccc3)cc2)cc1`, the inhibition was 67.9% in data set [1] and 78.5% in data set [2]. The Activity was 56.2% in [3], 110% in data set [6] and “Non-toxic” in data set [8]. For the same compound, the viability at 24 h, 100 µM in [4] came out at 50%. Also, in data set [5], the IC50 stood at 7.2 µM. Also, the inhibition result in data set [9] was “Active”.

Turning to `COc1ccc(CN(CC2CCCCC2)S(=O)(=O)c2ccc(C(=O)O)cc2)cc1`, the values for the inhibition in [1] and in [2] were 48.5% and 67.9%, respectively. Besides, the Activity in [3] is 65.6%; in data set [6], 83.6%; in data set [8], “Non-toxic”. Besides, in [4], the viability at 24 h, 100 µM stood at 50%. In addition, in [5], the IC50 is 10.2 µM. In data set [9], the inhibition result was “Active”.
